MT1-MMP act inh – inhibitors of human MT1-MMP activation; P50281; HT1080 RFP-PRO-GFP cells, GFP/RFP ratio fluorescence, overnight; percent of plate control window, DMSO zero; GFP/RFP ratio change, % at 20 µM; 360,000 tested, 0.061% active;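 active = GFP/RFP ratio change of at least 30% with cell ATP level not reduced by more than half and red fluorescence within 50% of control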
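Assay system: RFP-PRO-GFP reporter HT1080 cells; read-out basis: GFP/RFP fluorescence ratio; benchmarks: DMSO wells and RFP-L50D-GFP cells; doses: 20 µM single dose, 1% DMSO; schedule: overnight cell settling, then overnight compound exposure, 37 °C, 5% CO2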
ADAM17 inh – inhibitors of human ADAM17; P78536; AID 720648; recombinant ADAM17, EDANS/DABCYL FRET peptide cleavage; 370,000 tested, 0.83% active; inhibition, % at 6.95 µM;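 active = inhibition above the mean of compounds lying between control limits plus 3 SD, set per campaign, cut at about 8.5% in these data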
Target sequence (P78536 215-824 limits assumed): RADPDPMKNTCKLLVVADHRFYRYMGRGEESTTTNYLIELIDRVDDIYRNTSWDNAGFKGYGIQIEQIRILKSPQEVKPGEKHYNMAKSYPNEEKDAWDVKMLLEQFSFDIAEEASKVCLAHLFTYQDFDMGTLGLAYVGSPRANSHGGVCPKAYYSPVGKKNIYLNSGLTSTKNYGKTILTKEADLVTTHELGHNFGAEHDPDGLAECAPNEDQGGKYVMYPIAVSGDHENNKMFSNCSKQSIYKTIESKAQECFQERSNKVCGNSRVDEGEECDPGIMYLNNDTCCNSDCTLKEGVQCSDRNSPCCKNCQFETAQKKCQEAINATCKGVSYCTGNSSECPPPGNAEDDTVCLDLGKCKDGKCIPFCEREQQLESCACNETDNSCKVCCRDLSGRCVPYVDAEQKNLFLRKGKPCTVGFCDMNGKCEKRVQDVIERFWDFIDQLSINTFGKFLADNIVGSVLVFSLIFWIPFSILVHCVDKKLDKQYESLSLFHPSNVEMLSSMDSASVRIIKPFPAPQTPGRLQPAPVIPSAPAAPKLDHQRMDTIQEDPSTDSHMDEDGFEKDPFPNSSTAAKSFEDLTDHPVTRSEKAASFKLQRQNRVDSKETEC
ADAM10 inh – inhibitors of human ADAM10; 370,000 tested, 0.62% active; inhibition, % at 7 µM; recombinant ADAM10, EDANS/DABCYL FRET peptide cleavage, 3 h; O14672;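 active = inhibition above a per-campaign cutoff equal to the mean of compounds falling between control-based bounds plus 3 SD, cut at about 20% in these data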
SKN-1 block – blocks SKN-1 activity in C. elegans. C. elegans VP596 Pgst-4::GFP/RFP ratio, acrylamide-induced, 24 h. inhibition, % at 21.8 µM. 360,000 tested, 0.49% active. AID 624304;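 active = interference check ratio from 0.5 to 1.5 plus GFP to RFP signal ratio inhibition reaching or exceeding a fixed threshold, cut at about 30% in these data, passing the limit was not always enough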
GRIN3A LBD mod – modulators (binders) of human NR3A ligand-binding domain. Tm shift relative to glycine control, % at 25 µM. 340,000 tested, 2.5% active. NR3A LBD differential scanning fluorimetry, Tm shift; 0% = protein alone, 100% = glycine-bound protein;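 active = melting temperature shift of at least 10% of the positive control shift, at one fixed dose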
MPTP block – inhibitors of mitochondrial permeability transition pore; AID 602449; inhibition, % at 10 µM; 360,000 tested, 1.4% active; isolated mouse mitochondria, Ca2+ swelling absorbance, 30 min;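 active = inhibition of 50% or more, scaled per plate between neutral and stimulator controls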
Hits are given with their value; i = inactive; nt = no result shown. Shown are actives, neighbours in structure and some others; about 4.7% of the full set was active somewhere.

SMILES | MT1-MMP act inh | ADAM17 inh | ADAM10 inh | SKN-1 block | GRIN3A LBD mod | MPTP block
O=C(Nc1ccc(S(=O)(=O)NCc2ccccc2)cc1)Nc1ccc2c(c1)OCO2 | i | nt | nt | i | 36 | i
Cc1ccccc1OCc1nc2ccccc2c(=O)n1/N=C/c1cn[nH]c1-c1ccc(Br)cc1 | i | i | i | i | 25.7 | i
CCOC(=O)C1C(c2cccnc2)NC(=O)NC1(O)C(F)(F)F (stereo not drawn) | i | i | i | i | i | i
COc1ccc(NC(=O)/C=C/c2ccc(OC)c(OC)c2)cn1 | i | i | i | i | i | i
O=C(CSc1nc2ccccc2c(=O)n1-c1ccc(F)cc1)Nc1ccc(Cl)c(S(=O)(=O)N2CCOCC2)c1 | i | i | i | i | i | i
CCCC(C(=O)NCC1CCCO1)N(Cc1ccccc1)C(=O)CNS(=O)(=O)c1ccccc1 (stereo not drawn) | i | i | i | 42 | i | i
Cc1cc(N/N=C/c2ccc(O)cc2O)c2ccccc2n1 | i | i | i | i | i | i
O=S(=O)(c1cccc(Cl)c1)N1CCC(c2nc3ccccc3[nH]2)CC1 | i | i | i | i | 27 | i
COC(=O)c1cccc(NC(=O)Cc2ccccc2[N+](=O)[O-])c1C | i | i | i | i | i | i
COc1ccc(C(=O)C2CCCN(Cc3cnc(N4CCCC4)s3)C2)cc1OC (stereo not drawn) | i | i | i | i | i | i
COC(=O)c1cnc2ccccc2n1 | i | i | i | i | i | i
CCCCC1(c2ccc(F)cc2)NC(=O)N(CC(=O)Nc2ccc(N3CCOCC3)cc2)C1=O (stereo not drawn) | i | i | i | i | 11.6 | i
O=C(O)c1cnc2ccccc2n1 | i | i | i | 37 | i | i
O=C(C(c1ccccc1)c1ccccc1)N1CCCc2ccccc21 | i | i | i | i | i | i
O=C(Nc1ccc(S(=O)(=O)N2CCCCC2)cc1)c1ccc(Cl)nc1 | i | i | i | i | 24 | i
O=[N+]([O-])c1ccc(NN=Cc2cccc(O)c2)nc1 | i | i | i | i | 12 | i
CCc1ccc2oc(C(=O)N3CCN(c4ccc(OC)cc4)CC3)cc(=O)c2c1 | i | i | i | i | i | i
CC(=O)Nc1ccc(S(=O)(=O)NCC2CCC(C(=O)NCCCN(C)Cc3ccccc3)CC2)cc1 (stereo not drawn) | i | i | i | i | 15 | i
O=c1c2[nH]c3cccc(Cl)c3c2ncn1Cc1ccco1 | i | i | i | i | i | i
Cc1cccc(COc2ncnc3nc[nH]c23)c1 | i | i | i | i | i | i
N#CCc1nn2c(-c3ccccc3)ccnc2c1C#N | i | i | i | 43 | i | i
CCOC(=O)C1=C(C)OC(N)=C(C#N)C1c1ccsc1 (stereo not drawn) | i | nt | nt | i | 11.1 | i
COC(=O)c1ccc(N2CCN(S(=O)(=O)c3ccc(Br)cc3)CC2)c([N+](=O)[O-])c1 | i | i | i | i | i | i
O=C(C[n+]1ccc(-c2nnc3n2CCC3)cc1)c1ccc(Cl)c(Cl)c1 | i | i | i | i | 13 | i
CCN(CC)C(=O)C(=O)N/N=C/c1cccs1 | i | i | i | i | i | i
SMILES | MT1-MMP act inh | ADAM17 inh | ADAM10 inh | SKN-1 block | GRIN3A LBD mod | MPTP block
Cc1ccccc1OCC(=O)OCC(=O)NCC1CCCCC1 | i | i | i | i | i | i
CCOc1ccc(NC(=O)CN(C)C(=O)CSCc2ccc(C)cc2)cc1OCC | nt | i | i | i | i | i
C#CCOCCOCCOCCNc1nc(N2CCN(C(=O)CCCCCCCCCCNC(=O)Cn3cc(CCCCCN)nn3)CC2)nc(N2CCN(C(=O)CCCCCCCCCCNC(=O)Cn3cc(C[C@@H](C)O)nn3)CC2)n1 | i | nt | nt | i | 30 | i
COc1ccccc1C(=O)Nc1ccc(Br)c2cccnc12 | i | i | i | 39 | 21 | i
Cc1ccc2c(c1)c1c3n2CCN(C(=O)C2CC2)C3CCC1 (stereo not drawn) | i | i | i | i | i | i
COc1ccccc1NC(=O)/C=C/c1cc([N+](=O)[O-])ccc1OC(F)F | i | i | i | i | i | i
O=C(CCCN1CCC(C(=O)c2ccc(F)cc2)CC1)c1ccc(F)cc1 | i | i | i | i | i | i
CC1(C)Cc2nc(NCCCO)c(C#N)cc2CO1 | i | i | i | i | 16 | i
CCN(CC)C(=O)/C=C/c1ccccc1 | i | i | i | i | i | i
C[N+](C)(C)C/C=C1/COCO1 | i | i | i | i | i | i
CCOC(=O)c1c(N)sc2c1CCC1C(=O)N(C3CCCCC3)C(=O)C21 (stereo not drawn) | i | i | i | i | 13 | i
O=C(O)COc1ccc(/C=C/c2ccc3cccc([N+](=O)[O-])c3n2)cc1 | i | i | i | i | 18 | i
C/C(=N\NC(=O)c1nnn(-c2nonc2N)c1CN(C)c1ccccc1)c1cccs1 | i | i | i | i | 11 | i
COc1cc(/C=C2\Oc3cc(O)ccc3C2=O)ccc1O | i | i | i | i | i | i
Cc1ccc(NC(=O)NCC2CC2(Cl)Cl)cc1 (stereo not drawn) | i | i | i | i | i | i
CCOC(=O)/C(=N\Nc1ccccc1)c1csc(Nc2ccc(C)cc2)n1 | i | i | i | i | 25 | i
COc1cccc(-c2ccc(NC(=O)C3CCCN(CCCn4cccn4)C3)cc2)c1 (stereo not drawn) | i | i | i | i | 10 | i
CC[C@@]12C(=O)N(c3ccccc3)C(=O)N1[C@H](c1cccc(C)c1)[C@@H]1C(=O)N(Cc3ccccc3)C(=O)[C@@H]12 | i | i | i | i | i | i
Clc1cccc(Nc2nc(-c3ccncc3)cs2)c1 | i | i | i | i | 31 | i
Cc1ccc(C(=O)NC(=S)Nc2ccc(NC(=O)c3cccc(Cl)c3)cc2)cc1 | i | i | i | i | 35 | i
N/C(=N\OC(=O)COc1ccc(Cl)cc1Br)c1cccnc1 | i | i | i | i | i | i
NC(=O)c1ccccc1NC(=O)Nc1cccc(Cl)c1 | i | i | i | i | 28.1 | i
COc1cc2ncnc(NCc3cc(F)ccc3F)c2cc1OC | i | i | i | i | i | i
CC(C)CCNC(=S)Nc1ccccc1F | i | i | i | i | 14 | i
CC(C)C[C@H]1CNC(=S)N1C[C@H]1CCCN1C[C@H](Cc1ccc(O)cc1)N1C[C@H](Cc2ccc(O)cc2)N(CCc2ccccc2)C1=S | i | i | i | i | nt | i
COc1ccc(NC(=O)c2cc(-c3ccccc3O)n[nH]2)cc1Cl | i | i | i | i | 26.0 | i
COc1ccc(C(O)CNc2ccc(C)cc2)cc1 (stereo not drawn) | i | i | i | 36 | i | i
COc1ccc(C(=O)NC(=S)Nc2ccc(NC(=O)c3ccco3)cc2)cc1[N+](=O)[O-] | i | i | i | i | 30 | i
O=C(Nc1cccc(F)c1)c1ccc(S(=O)(=O)N2CCCCC2)cc1 | i | i | i | i | 17 | i
Cc1cccc(C(=O)OCC(=O)N(C)CC(=O)Nc2ccc(Cl)c(C(F)(F)F)c2)c1 | i | i | i | i | 11.9 | i

Screening results deposited in PubChem BioAssay by several laboratories.
